# Activity calls are given as the source filed them. No cut-off for these calls is given here.
# Assays:
# [1] = test system: A549; assay: Antiproliferative activity against human A549 cells at 40 uM after 72 hrs by SRB assay; assay type: functional, cell-based
# [2] = test system: MDA-MB-231; assay: Antiproliferative activity against human MDA-MB-231 cells at 40 uM after 72 hrs by SRB assay; assay type: functional, cell-based
# [3] = test system: MCF7; assay: Antiproliferative activity against human MCF7 cells at 40 uM after 72 hrs by SRB assay; assay type: functional, cell-based
# [4] = test system: KB; assay: Antiproliferative activity against human KB cells at 40 uM after 72 hrs by SRB assay; assay type: functional, cell-based
# [5] = organism: Homo sapiens; assay: Antiproliferative activity against human KBVIN cells at 40 uM after 72 hrs by SRB assay; assay type: functional, cell-based
# [6] = Antiproliferative activity against human KBVIN cells after 48 hrs by SRB assay; assay type: functional, cell-based
# In short: (§1)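 SRB assay. Cell suspensions were seeded at 4000–12 000 cells/well in RPMI-1640 with 2 mM L-glutamine, 25 mM HEPES, 10% FBS, streptomycin and penicillin. Cells were exposed to compounds for 72 h. For the time course, cells were plated 24 h before treatment and then exposed for 24, 48 or 72 h. Cells were fixed in 10% TCA and stained with 0.04% SRB. Bound dye was dissolved in 10 mM Tris and read at 515 nm.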
# [7] = Antiproliferative activity against human KBVIN cells after 72 hrs by SRB assay; assay type: functional, cell-based; in short: as §1
# [8] = Antiproliferative activity against human KBVIN cells after 24 hrs by SRB assay; assay type: functional, cell-based; in short: as §1
# [9] = test system: KB; assay: Antiproliferative activity against human KB cells after 48 hrs by SRB assay; assay type: functional, cell-based
# [10] = test system: KB; assay: Antiproliferative activity against human KB cells after 72 hrs by SRB assay; assay type: functional, cell-based
# [11] = test system: KB; assay: Antiproliferative activity against human KB cells after 24 hrs by SRB assay; assay type: functional, cell-based
# [12] = test system: MCF7; assay: Antiproliferative activity against human MCF7 cells after 48 hrs by SRB assay; assay type: functional, cell-based; settings: MCF7, 48 h
# [13] = test system: MCF7; assay: Antiproliferative activity against human MCF7 cells after 72 hrs by SRB assay; assay type: functional, cell-based; settings: MCF7, 72 h
# [14] = test system: MDA-MB-231; assay: Antiproliferative activity against human MDA-MB-231 cells after 72 hrs by SRB assay; assay type: functional, cell-based; settings: MDA-MB-231, 72 h
# [15] = test system: MCF7; assay: Antiproliferative activity against human MCF7 cells after 24 hrs by SRB assay; assay type: functional, cell-based; settings: MCF7, 24 h
# [16] = test system: MDA-MB-231; assay: Antiproliferative activity against human MDA-MB-231 cells after 24 hrs by SRB assay; assay type: functional, cell-based; settings: MDA-MB-231, 24 h
# [17] = test system: MDA-MB-231; assay: Antiproliferative activity against human MDA-MB-231 cells after 48 hrs by SRB assay; assay type: functional, cell-based; settings: MDA-MB-231, 48 h
# [18] = test system: A549; assay: Antiproliferative activity against human A549 cells after 48 hrs by SRB assay; assay type: functional, cell-based; settings: A549, 48 h
# In short: (§2)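 Time-course: cells seeded at 4000–12 000 per well 24 h before compound exposure for 24, 48 or 72 h, as named in the line. Cells then fixed in 10% trichloroacetic acid, stained with 0.04% SRB, and dye solubilized in 10 mM Tris base read at 515 nm. […] Medium RPMI-1640 with 10% FBS.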
# [19] = test system: A549; assay: Antiproliferative activity against human A549 cells after 72 hrs by SRB assay; assay type: functional, cell-based; settings: A549, 72 h; in short: as §2
# [20] = test system: A549; assay: Antiproliferative activity against human A549 cells after 24 hrs by SRB assay; assay type: functional, cell-based; settings: A549, 24 h; in short: as §2
# [21] = test system: MDA-MB-231; assay: Cell cycle arrest in human MDA-MB-231 cells assessed as accumulation at sub-G1 phase at 10 times IC50 after 48 hrs by propidium iodide staining based flow cytometry; assay type: functional
# In short: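 DMSO served as vehicle control and combretastatin A-4 at 0.1 μM as the G2/M-arrest control. Harvested cells were fixed and stained with propidium iodide plus RNase. DNA content was analysed by flow cytometry, and sub-G1 cells were counted. Each experiment was done at least twice.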
# [22] = test system: Breast carcinoma cell; assay: Antiproliferative activity against human breast cancer cells at 10 to 100 nM after 48 hrs by SRB assay; assay type: functional, cell-based
# [23] = test system: CNS carcinoma cell; assay: Antiproliferative activity against human CNS cancer cells at 10 to 100 nM after 48 hrs by SRB assay; assay type: functional, cell-based
# [24] = test system: Leukemia cell; assay: Antiproliferative activity against human leukemia cells at 10 to 100 nM after 48 hrs by SRB assay; assay type: functional, cell-based
# [25] = test system: Melanoma cell; assay: Antiproliferative activity against human melanoma cells at 10 to 100 nM after 48 hrs by SRB assay; assay type: functional, cell-based
# [26] = organism: Homo sapiens; assay: Antiproliferative activity against human non-small cell lung cancer cells at 10 to 100 nM after 48 hrs by SRB assay; assay type: functional
# [27] = test system: Ovarian carcinoma cell; assay: Antiproliferative activity against human ovarian cancer cells at 10 to 100 nM after 48 hrs by SRB assay; assay type: functional, cell-based
# [28] = test system: Prostatic carcinoma cell; assay: Antiproliferative activity against human prostate cancer cells at 10 to 100 nM after 48 hrs by SRB assay; assay type: functional
# [29] = organism: Homo sapiens; assay: Antiproliferative activity against human renal cancer cells at 10 to 100 nM after 48 hrs by SRB assay; assay type: functional, cell-based
# [30] = organism: Homo sapiens; assay: Antiproliferative activity against human […] cells at 10 to 100 nM after 48 hrs by SRB assay; assay type: functional, cell-based
# [31] = test system: NCI/ADR-RES; assay: Antiproliferative activity against human NCI-ADR-RES cells after 48 hrs by SRB assay
SMILES,Activity [1],Activity [2],Activity [3],Activity [4],Activity [5],IC50 [6],IC50 [7],IC50 [8],IC50 [9],IC50 [10],IC50 [11],IC50 [12],IC50 [13],IC50 [14],IC50 [15],IC50 [16],IC50 [17],IC50 [18],IC50 [19],IC50 [20],further results
C=C[C@H]1[C@H](O[C@@H]2O[C@H](CO)[C@@H](O)[C@H](O)[C@H]2OC(=O)/C=C/c2cc(OC)c(O)c(OC)c2)OC=C2C(=O)N3CCc4cc(O)c(O)cc4[C@H]3C[C@H]21,inactive,inactive,inactive,inactive,inactive,,,,,,,,,,,,,,,,
CC(=O)O[C@H]1C(=O)[C@@]2(C)[C@H]([C@H](OC(=O)c3ccccc3)[C@]3(O)C[C@H](OC(=O)[C@H](O)[C@@H](NC(=O)c4ccccc4)c4ccccc4)C(C)=C1C3(C)C)[C@]1(OC(C)=O)CO[C@@H]1C[C@@H]2O [PACLITAXEL],,,,,,2.88 µM,2380 nM,> 3 µM,,,,,,,,,,,,,
CC[C@H]1CN2CCc3cc(O)c(OC)cc3[C@@H]2C[C@@H]1C[C@H]1NCCc2c1[nH]c1ccc(O)cc21,,,,,,> 10 µM,> 10000 nM,> 10 µM,470 nM,620 nM,290 nM,270 nM,380 nM,220 nM,250 nM,190 nM,230 nM,300 nM,620 nM,360 nM,
CC[C@H]1CN2CCc3c(cc(OC)c(OC)c3O)[C@@H]2C[C@@H]1C[C@H]1NCCc2c1[nH]c1ccc(O)cc21,,,,,,11.1 µM,> 10000 nM,8.9 µM,150 nM,210 nM,90 nM,160 nM,210 nM,80 nM,120 nM,60 nM,80 nM,230 nM,280 nM,210 nM,Activity [21]: Active; Activity [22]: Active; Activity [23]: Active; Activity [24]: Active; Activity [25]: Active; Activity [26]: Active; Activity [27]: Active; Activity [28]: Active; Activity [29]: Active; Activity [30]: Active; Activity [31]: Active
COc1cccc2c1C(=O)c1c(O)c3c(c(O)c1C2=O)C[C@@](O)(C(=O)CO)C[C@@H]3O[C@H]1C[C@H](N)[C@H](O)[C@H](C)O1 [DOXORUBICIN],,,,,,> 1 µM,> 1000 nM,> 1 µM,340 nM,220 nM,820 nM,,,,,,,,,,
C=C[C@H]1[C@H](O[C@@H]2O[C@H](CO)[C@@H](O)[C@H](O)[C@H]2OC(=O)/C=C/c2cc(OC)c(O)c(OC)c2)OC=C2C(=O)N3CCc4cc(O)c(OC)cc4[C@H]3C[C@H]21,inactive,inactive,inactive,inactive,inactive,,,,,,,,,,,,,,,,

# From ChEMBL document CHEMBL4196149, “Antiproliferative Alkaloids from Alangium longiflorum, an Endangered Tropical Plant Species” (J Nat Prod, 2018)
